Reference: PMC10449972 (Clinical Pharmacokinetics, 2023)

Tests used:
human HSD-1 = conditions: measured in vitro; cited from earlier work
HSD-1 [1] = molecular target: T1, HSD-1 (Homo sapiens, UniProt P28845); conditions: earlier TMDD model; cited from earlier work
HSD-1 [2] = molecular target: T1, HSD-1; assay: TMDD model component: binding of SPI-62 to its pharmacological target HSD-1; assay type: in vivo, human (healthy adults)
Summary of the method: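 Target-binding component of the simultaneous population PK/PD fit. Drug in the central compartment binds HSD-1 with a second-order association constant (Kon) to form a complex. The complex dissociates with a first-order constant (Koff). Rtotal is the total HSD-1 amount. Data were pooled plasma concentrations from single- and multiple-dose trials plus urinary HSD-1 activity from multiple-dose cohorts. Kd was derived as Koff/Kon, and IIV was exponential.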

hepatic HSD-1 [3] = molecular target: T2, hepatic HSD-1 (Homo sapiens, UniProt P28845); conditions: cited from earlier work
HSD-2 = conditions: cited from earlier work
hepatic HSD-1 [4] = molecular target: T2, hepatic HSD-1; assay: Hepatic HSD-1 activity, urinary ratio; assay type: in vivo, human (healthy adults); conditions: regimens as low as 0.2 mg once daily, lowest dose tested
Summary of the method: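 Healthy adults in low-dose multiple-dose cohorts were given oral test compound: 3 mg loading then 0.2 mg once daily (days 2–14); 0.4 mg once daily (days 1–14); or 0.7 or 2 mg single dose, 6-day washout, then once daily (days 7–20). First-morning urine was collected predose and on scheduled days, and steroids were measured by LC-MS/MS. Activity ratio was fitted against time-matched model-predicted plasma concentration using a sigmoid inhibitory Imax model.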

[5] = single dose of 0.7 mg SPI-62, plasma; cited from earlier work
hepatic HSD-1 [6] = conditions: lowest daily dose of 1 mg ABT-384, last day of dosing; cited from earlier work

T2 sequence (P28845 whole entry): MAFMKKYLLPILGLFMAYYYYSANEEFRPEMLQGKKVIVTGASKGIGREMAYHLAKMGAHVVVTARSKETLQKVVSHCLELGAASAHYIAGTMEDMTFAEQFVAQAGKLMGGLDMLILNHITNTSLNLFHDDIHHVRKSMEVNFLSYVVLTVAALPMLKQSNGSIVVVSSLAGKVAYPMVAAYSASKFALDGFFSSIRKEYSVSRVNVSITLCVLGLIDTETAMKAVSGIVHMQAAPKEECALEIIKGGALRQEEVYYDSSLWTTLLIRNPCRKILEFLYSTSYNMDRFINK
T1 sequence (P28845 whole entry): as above

Row | Kd (HSD-1 [2]) | Kd, ratio of Koff and Kon (HSD-1 [2]; calculated from TMDD model estimates) | Target capacity (Rtot) expressed as amount of SPI-62 (HSD-1 [2]; corresponds to 5460 nmol) | Kon, second-order association rate constant (HSD-1 [2]; estimated, final PK/PD model) | Inhibition of hepatic HSD-1 (hepatic HSD-1 [4]) | SMILES | Ki (human HSD-1) | Rmax, capacity of the target, estimated using PK data alone (HSD-1 [1]) | Hepatic HSD-1 inhibition on day 6 (hepatic HSD-1 [3]; after single low dose, 6-day wash out, day 6) | HSD-1 inhibition after repeated doses (hepatic HSD-1 [3]; all low dose groups (0.2 mg with 3 mg loading dose, 0.4, 0.7, 2 mg QD)) | Return of urinary HSD-1 ratio to baseline (hepatic HSD-1 [3]; approximately 16 days after the last dose, lowest dose 0.2 mg) | HSD-1 inhibition (urinary HSD-1 ratio) after the first dose (hepatic HSD-1 [3]; first dose of 0.7 mg) | Hepatic HSD-1 inhibition (hepatic HSD-1 [3]; following a single dose of 0.7 mg) | Activity on HSD-2 (HSD-2) | Average Cmax [5] | Hepatic HSD-1 inhibition (hepatic HSD-1 [6])
1 | 0.0272 nM | 0.0272 nM | approximately 2.2 mg | 2.34e+06 M⁻¹ s⁻¹ | almost complete inhibition | Cn1c(-c2ccc(C(N)=O)cc2F)nnc1C(C)(C)Oc1c(F)cc(Cl)cc1F [SPI-62] | 5.3 nM | 6070 nmol | > 30% | full HSD-1 inhibition | incomplete return | substantial HSD-1 inhibition | more than 40% | minimal activity | 0.02 ng/mL | 
2 |  |  |  |  |  | CC(C)(C(=O)NC1C2CC3CC1CC(C(N)=O)(C3)C2)N1CCN(c2ccc(C(F)(F)F)cn2)CC1 (stereo not drawn) [ABT-384] |  |  |  |  |  |  |  |  |  | full hepatic HSD-1 inhibition
